GSK3B inh: blocks human GSK3beta kinase activity; P49841; GST-GSK3beta kinase, ADP-Glo luminescence, 60 min; stronger effect = lower value; activity score (negative = inhibition), % at 10 µM; actives 0.038% (n = 300,000); AID 2097;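 active = more than half of replicate wells score below -50%, meaning over 50% inhibition versus plate controls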
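Test system: GST-fused GSK3beta enzyme, cell-free | Quantity: 1.6 ng GST-GSK3beta enzyme per well | Reagent: 25 µM ATP with peptide substrate | Schedule: 60 min enzyme reaction, room temperature | Signal: Luminescent ADP-Glo measurement of ADP formed | Read-out basis: Score relative to plate controls | Control set: DMSO and 20 µM GW8510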
DYRK1A inh: blocks rat Dyrk1A kinase activity. actives 0.43% (n = 310,000). ADP-Glo luminescence, NFATc1 peptide. Q63470. inhibition, % at 12.5 µM; in the data active = inhibition above about 50%
STK33 kinase inh: blocks human STK33 kinase activity; actives 0.073% (n = 320,000); purified STK33, MBP phosphorylation, ADP-Glo luminescence; AID 2661; inhibition, % at 10 µM;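 active = inhibition at or above 25%, using the most active replicate where run in duplicate; inactive = inhibition below 25%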
GSK3 alpha inh: human GSK-3 alpha kinase inhibition. ADP-Glo luminescence, 60 min. inhibition, % at 10 µM. P49840. actives 0.1% (n = 320,000);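 active = more than half of replicates show inhibition above 20%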;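 note: GST-tagged GSK-3 alpha with peptide substrate and 25 µM ATP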
Target sequence (P49840 whole entry, looked up): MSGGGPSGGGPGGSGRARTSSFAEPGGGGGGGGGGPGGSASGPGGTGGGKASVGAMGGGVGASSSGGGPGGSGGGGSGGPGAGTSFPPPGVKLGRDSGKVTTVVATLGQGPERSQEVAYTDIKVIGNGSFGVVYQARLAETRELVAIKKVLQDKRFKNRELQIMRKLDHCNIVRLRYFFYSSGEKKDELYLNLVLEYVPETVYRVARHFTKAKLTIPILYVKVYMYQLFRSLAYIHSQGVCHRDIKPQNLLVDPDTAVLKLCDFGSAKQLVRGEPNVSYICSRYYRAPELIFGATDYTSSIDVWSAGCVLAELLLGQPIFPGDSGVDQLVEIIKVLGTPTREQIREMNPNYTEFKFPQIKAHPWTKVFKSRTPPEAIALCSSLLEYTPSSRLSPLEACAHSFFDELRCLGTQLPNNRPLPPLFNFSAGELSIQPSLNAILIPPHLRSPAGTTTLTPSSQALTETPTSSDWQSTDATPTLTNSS
Rin1 Abl inh: inhibitors of human Rin1-Abl protein interaction | TR-FRET Rin1/Abl binding, biochemical | inhibition, % at 7.35 µM | actives 0.4% (n = 360,000) | AID 588664; in the data active = inhibition above about 5%, passing the limit was not always enough
Arrestin-AP2 inh: inhibitors of human beta-arrestin and AP2 interaction. actives 0.31% (n = 340,000). FITC-arrestin peptide / GST-AP2 beads, flow cytometry; AP2 beta2 appendage carries R879A mutation. inhibition, % at 10 µM;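 active = inhibition above a set limit, near 3 SD of compounds lacking own fluorescence, cut at about 54% in these data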
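Measured by: flow cytometry, FL1 (488/535 nm); Material: AP2 appendage R879A on GSH beads; Evaluation: percent response; Timing: pre-incubation 12 min, peptide binding 1 h, room temperature; Also added: 50 nM FITC-arrestin peptide; Medium: PBS with 0.05% Tween 20 and 0.1% BSA.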
Rin1-Abl confirm: Rin1-Abl interaction inhibition confirmation | shares compounds with Rin1 Abl inh | TR-FRET Rin1-Abl binding, purified proteins | inhibition, % at 7.35 µM | actives 49% (n = 1,300) | AID 602124
GFP quencher: quenches GFP fluorescence, counter-screen for Rin1-Abl inhibitors | shares compounds with Rin1 Abl inh | inhibitors/quenchers counterscreen | inhibition, % at 6.75 µM | actives 8.5% (n = 1,300) | AID 602125;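 note: ABL1-eGFP fusion protein alone without its partner RIN1-SBP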
GFP quench DR: counter-screen for Rin1-Abl inhibitors: GFP quenchers, dose response | shares compounds with Rin1 Abl inh | GFP fluorescence interference/quenching counterscreen | IC50, µM | 230 tested, under 10 active | AID 602182; call rule not given here;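 note: ABL1-eGFP fusion protein alone without its RIN1 binding partner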
A number is an active result; n = inactive; x = no result given; ! = a repeat was not active. This is a sample that favours compounds with a hit; in the whole collection about 0.99% have one here. Cut-off read from the data, not from the text of the source, unless noted: active = inhibition above about 6.5%; inactive = the rest.

SMILES | GSK3B inh | DYRK1A inh | STK33 kinase inh | GSK3 alpha inh | Rin1 Abl inh | Arrestin-AP2 inh | Rin1-Abl confirm | GFP quencher | others
CCCCOc1ncnc2c1[nH]c1ccc(C)cc12 | n | x | n | n | n | x | x | x
CCCCN(C(=O)c1cc(S(=O)(=O)N2CCOCC2)ccc1Cl)c1c(N)n(CC(C)C)c(=O)[nH]c1=O | n | n | n | n | n | n | x | x
COc1ccccc1N(C)S(=O)(=O)c1ccc(C)c(C(=O)NCc2ccccn2)c1 | x | x | n | n | n | n | x | x
O=C(c1ccc2ncsc2c1)N1CCN(c2ccccc2Cl)CC1 | n | n | n | n | n | n | x | x
COCCNC(=O)CS(=O)Cc1nc(-c2ccccc2C)oc1C (configuration not stated) | n | n | n | n | 12 | n | n | n
CC(=O)c1cccc(NC(=O)C2(C)Cc3c(-c4cccc(C(N)=O)c4)ccnc3O2)c1 (configuration not stated) | x | x | x | x | 8.2 | x | 12 | n
CN1CCN(C(=O)CSc2nc(-c3ccncc3)ccc2C#N)CC1 | n | n | n | n | 10 | n | 17 | n | GFP quench DR=n
COc1cc(CNCCc2ccccc2F)ccc1OCc1ccc(Cl)nc1 | n | n | n | n | 7.5 | n | 7.2 | n
CCOC(=O)c1c(C)[nH]c(C)c1C(=O)COC(=O)CCc1ccccc1 | x | n | n | n | n | n | x | x
c1ccc2c(c1)c1cccc3ccc4cccc2c4c31 | x | x | n | n | 8.2 | n | n | n
O=C(COc1ccc(F)cc1)Nc1ccc2c(c1)OCCO2 | n | n | n | n | n | n | x | x
NC(=O)C1CCN(CC(=O)Nc2ccccc2Sc2ccccc2)CC1 | n | n | n | n | 7.3 | n | 11 | n
COC(=O)C1N[C@@H]([C@@H](NC(=O)COc2ccccc2)C(=O)Nc2ccc(OC)cc2)SC1(C)C (some centres not stated) | n | x | n | n | n | n | x | x
Cc1cc(NC(=O)CSc2cn(CCNC(=O)c3ccccc3)c3ccccc23)no1 | n | n | n | n | 24 | n | 14 | n
CCC1CCCCN1C(=O)CCS(=O)(=O)c1ccccc1 (configuration not stated) | n | n | n | n | n | n | x | x
CCOC(=O)N1CCN(S(=O)(=O)c2ccc(C)cc2)CC1 | n | n | n | n | n | n | x | x
O=C(O)C(C1CCCCC1)C1(O)CCCC1 (configuration not stated) | x | x | x | x | n | n | x | x
NS(=O)(=O)c1cc2c(cc1Cl)NC(c1ccccc1OCC(=O)O)NS2(=O)=O (configuration not stated) | n | n | n | n | n | n | x | x
O=C(CSc1nnc(-c2cccnc2)o1)Nc1ccccc1F | n | n | n | n | n | n | x | x
CC(=O)OC[C@H]1O[C@@H](n2ccc(=O)[nH]c2=S)C(OC(C)=O)C1OC(C)=O (some centres not stated) | n | n | n | n | 12 | n | 9.3 | n
COCCn1nnnc1C(CC(C)C)N1CCN(c2nc3ccccc3s2)CC1 (configuration not stated) | n | n | n | n | 9.3 | n | n | n
COc1ccc(/C=N/N2C(=O)CN(C(=O)c3ccccc3)C2c2ccc(OC)cc2)cc1 (configuration not stated) | n | x | n | n | 5.8 | n | n | n
O=C(c1ccccc1)N1CCN(c2ccc(NCc3ccc4c(c3)OCO4)cc2)CC1 | n | n | n | n | 12 | n | 12 | n
CCOc1ccccc1NC(=O)Nc1ccc2c(c1)OCO2 | n | n | n | n | n | n | x | x
CN(C)CCOC(=O)COc1ccc(Cl)cc1 | x | n | n | n | n | n | x | x
SMILES | GSK3B inh | DYRK1A inh | STK33 kinase inh | GSK3 alpha inh | Rin1 Abl inh | Arrestin-AP2 inh | Rin1-Abl confirm | GFP quencher | others
O=c1c(-c2ccccc2)c(-c2ccccc2)oc2cc(O)cc(O)c12 | n | n | n | n | n | n | x | x
C=CCc1ccccc1OCC(O)CN1CCN(c2ccccc2OC)CC1 (configuration not stated) | n | n | n | n | 7.4! | n | n | n
CCc1ccc(CN2CCC(Oc3ccc(C(=O)N4CCCCC4)cc3)CC2)cc1 | n | n | n | n | 10 | n | n | n
CCC(C(=O)NCc1ccco1)N(C(=O)CNS(=O)(=O)c1ccccc1)c1ccccc1C (configuration not stated) | n | n | n | n | n | n | x | x
CN(CC(=O)Nc1cccc(F)c1)C(=O)C1CCC(C(=O)N(C)CC(=O)Nc2cccc(F)c2)CC1 (configuration not stated) | x | n | x | x | n | n | x | x
COc1cc(CNCCc2ccc(F)cc2)ccc1OCc1ccc(Cl)nc1 | n | n | n | n | 12 | n | 11 | n
CCOC(=O)N1CCC(Nc2cc(C)nc3c(-c4ccccc4OC)c(C)nn23)CC1 | n | n | n | n | 6.2 | n | n | n
CCOC(=O)c1ccc(NC(=O)CN(C)S(=O)(=O)c2ccc(OC)cc2)cc1 | n | n | n | n | 8.0 | n | n | n
COc1ccc(OCCCC(=O)Nc2ccc3c(c2)OCCO3)cc1 | n | n | n | n | n | n | x | x
N#Cc1ccsc1NC(=O)CN1CCN(c2ccc(O)cc2)CC1 | n | n | n | n | 10 | n | n | n
Cc1ccc(S(=O)(=O)N2CCN(C(=O)COC(=O)c3nc(Cl)ccc3Cl)CC2)c(C)c1 | x | n | x | x | n | n | x | x
CC(OC(=O)/C=C/c1ccccc1)C(=O)Nc1cccc(C#N)c1 (configuration not stated) | n | n | n | n | n | n | x | x
COc1ccc(OC)c(/C=N/NC(=O)c2cccc3ccccc23)c1 | n | x | n | n | 6.9 | n | n | n
CS(=O)(=O)N1CCCCC1c1cc(C(=O)Nc2ccccc2Cl)no1 (configuration not stated) | x | x | x | x | n | x | x | x
CCNCc1ccc(OCc2ccccc2F)c(OC)c1 | n | n | n | n | n | n | x | x
CC(=O)Nc1ccc(S(=O)(=O)N2CCC(C(=O)NCCC(=O)Nc3nccs3)CC2)cc1 | n | x | n | n | 11 | n | n | n
Cn1c(CCC(=O)Nc2ccc(N3CCOCC3)cc2)nc(=O)c2ccccc21 | n | n | n | n | 9.6 | n | n | n
Cc1cccc(N2C(=O)C(CC(=O)Nc3cccc(F)c3)N(CCc3ccncc3)C2=O)c1 (configuration not stated) | n | n | n | n | 5.3 | n | n | n
O=S(=O)(Nc1ccc(O)c2ncccc12)c1ccccc1F | x | x | x | x | 13 | x | n | n

Assay outcomes (PubChem)
